This note sets out measurements from paper PMC7965737 (Bioconjugate chemistry, 2019).

The subject of experiment [1] is MDA-MB-468. The experiment can be described thus: MTT cytotoxicity assay, MDA-MB-468. It is filed as cell-based, Human. The following applies: MDA-MB-468 breast cancer cell line, serum-free media, 48 h. A digest of the protocol: (§1)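 Cells were seeded at 5×10^3 per well in complete medium. The next day the medium was replaced with serum-free medium containing test compound (0–100 μM) or free doxorubicin (positive control), with untreated cells in serum-free medium as negative control, for 48 h at 37 °C, 5% CO2. MTT (5 mg/mL solution) was then added for 2 h. Formazan was dissolved in 4 mM HCl/0.1% NP40/2-propanol (1:1:1) and read at 570 nm. Viability was taken relative to untreated cells, in triplicate, with the experiment repeated once. IC50 came from a nonlinear fit of normalized data against log concentration.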

For experiment [2], the system named is MCF-10A. Nature of the experiment: MTT cytotoxicity assay, MCF-10A. It is filed as cell-based, Human. The following applies: non-cancerous cell line MCF-10A, serum-free media, 48 h. An outline of the steps:
as §1

Counter-ions that a name gives are not always drawn.

For the molecule `COc1cccc2c1C(=O)c1c(O)c3c(c(O)c1C2=O)C[C@@](O)(C(=O)CO)C[C@@H]3O[C@H]1C[C@H](N)[C@H](O)[C@H](C)O1` [Dox, Doxorubicin hydrochloride], the 50% inhibitory concentration (IC50) in experiment [1] stood at 350 nM; in experiment [2], 240 nM.
